Data on nine compounds can be found in PubChem BioAssay AID588745 (Vanderbilt Specialized Chemistry Center, 2011).

The structures appear in SMILES notation. A number with no mark means an inactive call.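 How the source made its calls: active means compounds whose response rose with dose, given a half-maximal potency and peak effect versus acetylcholine; inactive means the rest.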

This assay has as its target Muscarinic acetylcholine receptor M3 (Homo sapiens) (UniProt P20309). As to the kind of experiment: potentiation of ACh at human M3 – CHO cells, calcium fluorescence, counter-screen, dose response (AID 588745). Conditions: CHO hM3 cells, Fluo-4 calcium fluorescence, PAM mode; series mostly up to 30 µM; % ACh max response: at the top concentration. Put shortly: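 Assay system – human M3 CHO cells · Reagent – ACh EC20 followed by ACh EC80 · Times – compound 144 s before EC20 ACh, EC80 ACh 86 s later, 37 °C · Measured by – Fluo-4 calcium fluorescence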
For orientation: A counterscreen serves to expose hits that act by an unwanted route or on another target.
As for `Cc1nc2sc(C(=O)NCc3ccncc3)c(N)c2c(C)c1Cl`, the “% ACh max response” value was 7.68 [at 45.3 µM].

Turning to `Cc1nc2sc(C(=O)NCc3cccc(F)c3F)c(N)c2c(C)c1Cl`, the “% ACh max response” value was 8.6.

In the case of `Cc1nc2sc(C(=O)NCCc3ccncc3)c(N)c2c(C)c1Cl`, the “% ACh max response” value was 28.6.

In the case of `Cc1nc2sc(C(=O)NC3CC3)c(N)c2c(C)c1Cl`, the “% ACh max response” value is 18.7.

`Cc1nc2sc(C(=O)NCc3ccccc3)c(N)c2c(C)c1Cl`: the “% ACh max response” value was 13.2 [at 37.4 µM].

Turning to `Cc1nc2sc(C(=O)NCc3ccncn3)c(N)c2c(C)c1Cl`, the “% ACh max response” value was 15.1.

Take `Cc1nc2sc(C(=O)NCc3nccs3)c(N)c2c(C)c1Cl`: the “% ACh max response” value was 29.5.

Turning to `Cc1nc2sc(C(=O)NCc3ccc4c(c3)OCO4)c(N)c2c(C)c1Cl`, the “% ACh max response” value is 15.9 [at 36.8 µM].

Turning to `Cc1nc2sc(C(=O)NCc3cccnc3)c(N)c2c(C)c1Cl`, the “% ACh max response” value was 14.8 [at 45.3 µM].
